Results as given in publication PMC7825275 (Cancer chemotherapy and pharmacology, 2019).

Test system: patients with advanced solid tumors
Assay: Toxicity by grade
Format: in vivo, human
Conditions: first cycle including veliparib with carboplatin and paclitaxel, n=73
Summary of the method: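 Adverse events were tabulated descriptively as maximum grade in three groups: the chemotherapy-only lead-in cycle, the first veliparib-containing cycle, and all cycles. CBC and serum chemistry including liver function tests were drawn weekly during cycles 1–2, then at the start of every cycle. Veliparib was oral, twice daily on days 1–7; carboplatin/paclitaxel were IV every 21 days.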

C[C@]1(c2nc3c(C(N)=O)cccc3[nH]2)CCCN1 [veliparib]
Fever, Grade 4: 0 number of patients (%) | Flu like symptoms, Any Grade: 1 (1) number of patients (%) | Flu like symptoms, Grade 1: 1 (1) number of patients (%) | Flu like symptoms, Grade 2: 0 number of patients (%) | Flu like symptoms, Grade 3: 0 number of patients (%) | Flu like symptoms, Grade 4: 0 number of patients (%) | Flushing, Any Grade: 2 (3) number of patients (%) | Flushing, Grade 1: 2 (3) number of patients (%) | Flushing, Grade 2: 0 number of patients (%) | Flushing, Grade 3: 0 number of patients (%) | Flushing, Grade 4: 0 number of patients (%) | Headache, Any Grade: 3 (4) number of patients (%) | Headache, Grade 1: 3 (4) number of patients (%) | Headache, Grade 2: 0 number of patients (%) | Headache, Grade 3: 0 number of patients (%) | Headache, Grade 4: 0 number of patients (%) | Hiccups, Any Grade: 1 (1) number of patients (%) | Hiccups, Grade 1: 1 (1) number of patients (%) | Hiccups, Grade 2: 0 number of patients (%) | Hiccups, Grade 3: 0 number of patients (%) | Hiccups, Grade 4: 0 number of patients (%) | Hypoalbuminemia, Any Grade: 3 (4) number of patients (%) | Hypoalbuminemia, Grade 1: 1 (1) number of patients (%) | Hypoalbuminemia, Grade 2: 2 (3) number of patients (%) | Hypoalbuminemia, Grade 3: 0 number of patients (%) | Hypoalbuminemia, Grade 4: 0 number of patients (%) | Hypocalcemia, Any Grade: 2 (3) number of patients (%) | Hypocalcemia, Grade 1: 0 number of patients (%) | Hypocalcemia, Grade 2: 1 (1) number of patients (%) | Hypocalcemia, Grade 3: 1 (1) number of patients (%) | Hypocalcemia, Grade 4: 0 number of patients (%) | Hypomagnesemia, Any Grade: 1 (1) number of patients (%) | Hypomagnesemia, Grade 1: 0 number of patients (%) | Hypomagnesemia, Grade 2: 1 (1) number of patients (%) | Hypomagnesemia, Grade 3: 0 number of patients (%) | Hypomagnesemia, Grade 4: 0 number of patients (%) | Hyponatremia, Any Grade: 5 (7) number of patients (%) | Hyponatremia, Grade 1: 3 (4) number of patients (%) | Hyponatremia, Grade 2: 0 number of patients (%) | Hyponatremia, Grade 3: 1 (1) number of patients (%) | Hyponatremia, Grade 4: 1 (1) number of patients (%) | Hypophosphatemia, Any Grade: 1 (1) number of patients (%) | Hypophosphatemia, Grade 1: 0 number of patients (%) | Hypophosphatemia, Grade 2: 0 number of patients (%) | Hypophosphatemia, Grade 3: 1 (1) number of patients (%) | Hypophosphatemia, Grade 4: 0 number of patients (%) | Insomnia, Any Grade: 1 (1) number of patients (%) | Insomnia, Grade 1: 1 (1) number of patients (%) | Insomnia, Grade 2: 0 number of patients (%) | Insomnia, Grade 3: 0 number of patients (%) | Insomnia, Grade 4: 0 number of patients (%) | Lymphocyte count decreased, Any Grade: 14 (19) number of patients (%) | Lymphocyte count decreased, Grade 1: 2 (3) number of patients (%) | Lymphocyte count decreased, Grade 2: 8 (11) number of patients (%) | Lymphocyte count decreased, Grade 3: 3 (4) number of patients (%) | Lymphocyte count decreased, Grade 4: 1 (1) number of patients (%) | Mucositis oropharyngeal, Any Grade: 3 (4) number of patients (%) | Mucositis oropharyngeal, Grade 1: 3 (4) number of patients (%) | Mucositis oropharyngeal, Grade 2: 0 number of patients (%) | Mucositis oropharyngeal, Grade 3: 0 number of patients (%) | Mucositis oropharyngeal, Grade 4: 0 number of patients (%) | Muscle weakness, Grade 1: 1(1) number of patients (%) | Muscle weakness, Grade 2: 1 (1) number of patients (%) | Muscle weakness, Grade 3: 0 number of patients (%) | Muscle weakness, Grade 4: 0 number of patients (%) | Myalgia, Any Grade: 8 (11) number of patients (%) | Myalgia, Grade 1: 6 (8) number of patients (%) | Myalgia, Grade 2: 2 (3) number of patients (%) | Myalgia, Grade 3: 0 number of patients (%) | Myalgia, Grade 4: 0 number of patients (%) | Nausea, Any Grade: 28 (38) number of patients (%) | Nausea, Grade 1: 22 (30) number of patients (%) | Nausea, Grade 2: 5 (7) number of patients (%) | Nausea, Grade 3: 1 (1) number of patients (%) | Nausea, Grade 4: 0 number of patients (%) | Neutrophil count decreased, Any Grade: 42 (57) number of patients (%) | Neutrophil count decreased, Grade 1: 1 (1) number of patients (%) | Neutrophil count decreased, Grade 2: 4 (5) number of patients (%) | Neutrophil count decreased, Grade 3: 14 (19) number of patients (%)
